# Results from ChEMBL document CHEMBL1154218, “Design and synthesis of dipeptidyl nitriles as potent, selective, and reversible inhibitors of cathepsin C” (Bioorg Med Chem Lett, 2009).
# Tests used:
# [1] = target: Dipeptidyl peptidase 1 (Homo sapiens, UniProt P53634); test: Inhibition of human recombinant cathepsin C
# How it was run: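 Enzyme: purified human recombinant cathepsin C. IC50 in nM given as mean with standard deviation of at least three experiments.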
# [2] = Metabolic stability in rat whole blood assessed as compound remaining after 30 mins; type: ADME, tissue-based; details: read-out: Activity
# How it was run: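 Compound incubated in fresh rat whole blood for 30 min at 25 °C. Read-out is % of intact parent remaining, with amide hydrolysis products (P2 amino acid, P1 amino nitrile) monitored.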
# [3] = Half life in iv dosed rat; type: ADME, organism-based; details: in vivo
# How it was run: (§1)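 Rats dosed intravenously. Plasma samples were analysed for parent and metabolites to give clearance (ml/min/kg) and half-life.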
# [4] = Clearance in iv dosed rat; type: ADME, organism-based; details: in vivo; how it was run: as §1
# [5] = organism: Rattus norvegicus; test: Metabolic stability in rat whole blood
# [6] = tested on: U-937; test: Cytotoxicity against human U937 cells at 30 uM up to 72 hrs; type: functional, cell-based
# How it was run: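 Human U937 cells were exposed to compound at 30 µM for up to 72 h and assessed for cytotoxicity.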
# Chain of Dipeptidyl peptidase 1 (P53634 25-134 limits assumed): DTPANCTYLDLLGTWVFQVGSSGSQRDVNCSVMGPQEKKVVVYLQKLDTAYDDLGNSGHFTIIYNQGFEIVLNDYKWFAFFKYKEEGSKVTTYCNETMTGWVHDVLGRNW
# Chain of Dipeptidyl peptidase 1 (P53634 231-394 limits assumed): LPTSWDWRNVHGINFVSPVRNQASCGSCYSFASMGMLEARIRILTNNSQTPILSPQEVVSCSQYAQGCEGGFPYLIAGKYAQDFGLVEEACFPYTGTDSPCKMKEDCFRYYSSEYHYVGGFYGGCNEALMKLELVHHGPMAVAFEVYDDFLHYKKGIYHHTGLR
# Chain of Dipeptidyl peptidase 1 (P53634 395-463 limits assumed): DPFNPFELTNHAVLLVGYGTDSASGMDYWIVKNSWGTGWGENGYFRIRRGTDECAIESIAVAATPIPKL
SMILES,IC50 [1] [nM],also measured
N#CCNC(=O)[C@@H](N)Cc1cccs1,17,remaining at 0.5 h [2]: 6%
N#CC1(NC(=O)[C@@H]2C[C@H](F)CN2)CC1,880,
C[C@@H]1CN[C@H](C(=O)N[C@H](C#N)Cc2ccccc2)C1,2500,
N#C[C@H](Cc1ccccc1)NC(=O)[C@@H]1C[C@H](F)CN1,133,
CC(C)(C)[C@@H](C#N)NC(=O)[C@@H](N)Cc1cccs1,> 3000,remaining at 0.5 h [2]: 83%
CO[C@@H]1CN[C@H](C(=O)N[C@H](C#N)Cc2ccccc2)C1,1080,
N#CC1(NC(=O)[C@@H](N)Cc2cccs2)CCC1,1830,
CC(C)[C@H](N)C(=O)N[C@H](C#N)Cc1c[nH]c2ccccc12,330,
CCS[C@@H]1CN[C@H](C(=O)N[C@H](C#N)Cc2ccccc2)C1,271,
CS[C@@H]1CN[C@H](C(=O)N[C@H](C#N)Cc2ccc(-c3ccccc3)cc2)C1,1.7,
N#C[C@H](Cc1ccccc1)NC(=O)[C@@H](N)Cc1cccs1,0.9,half-life [3]: < 30 min; remaining at 0.5 h [2]: 0%; clearance [4]: > 100 mL/min/kg
CS[C@@H]1CN[C@H](C(=O)N[C@H](C#N)Cc2ccccc2)C1,29,
N#C[C@@]1(NC(=O)[C@@H](N)Cc2cccs2)C[C@@H]1c1ccccc1,,half-life [3]: 84 min; remaining at 0.5 h [2]: > 98%; Stability [5]: Stable; Activity [6]: Not toxic; clearance [4]: 35 mL/min/kg
CS[C@@H]1CN[C@H](C(=O)NC2(C#N)CC2)C1,336,
N#C[C@H](Cc1c[nH]c2ccccc12)NC(=O)[C@@H](N)Cc1cccs1,5.8,remaining at 0.5 h [2]: 0%
CC(C)[C@@H](C#N)NC(=O)[C@@H](N)Cc1cccs1,215,remaining at 0.5 h [2]: 11%

# More lines, main results first:
IC50 [1] [nM],SMILES,also measured
4810,N#C[C@H](Cc1ccccc1)NC(=O)[C@@H]1CCCN1,
> 10000,N#C[C@H](Cc1ccc(F)cc1)NC(=O)[C@@H]1CCCN1,
200,CSCC[C@H](N)C(=O)N[C@H](C#N)Cc1c[nH]c2ccccc12,
1,N#C[C@H](Cc1ccc2ccccc2c1)NC(=O)[C@@H](N)Cc1cccs1,half-life [3]: < 30 min; clearance [4]: > 100 mL/min/kg
495,N#C[C@H](Cc1ccccc1)NC(=O)[C@@H]1C[C@H](Cl)CN1,
5.1,N#C[C@H](CC1CCCCC1)NC(=O)[C@@H](N)Cc1cccs1,
1580,CCSCC[C@H](N)C(=O)N[C@H](C#N)Cc1c[nH]c2ccccc12,
630,CCSC[C@H](N)C(=O)N[C@H](C#N)Cc1c[nH]c2ccccc12,
17,N#C[C@]1(NC(=O)[C@@H](N)Cc2cccs2)C[C@H]1c1ccccc1,
2190,N#C[C@]1(NC(=O)[C@@H]2C[C@H](F)CN2)C[C@H]1c1ccccc1,
12,N#CC1(NC(=O)[C@@H](N)Cc2cccs2)CC1,half-life [3]: 30 min; remaining at 0.5 h [2]: 92%; clearance [4]: 113 mL/min/kg
1230,N#CC1(NC(=O)[C@@H](N)Cc2cccs2)CC1c1ccccc1 (mixture of isomers),
11000,CSCC[C@H](N)C(=O)NCCc1c[nH]c2ccccc12,
11,N#C[C@H](CCc1ccccc1)NC(=O)[C@@H](N)Cc1cccs1,
3.8,N#C[C@@H](NC(=O)[C@@H](N)Cc1cccs1)C(c1ccccc1)c1ccccc1,half-life [3]: < 30 min; clearance [4]: > 100 mL/min/kg
63,CC1(C)CC1(C#N)NC(=O)[C@@H](N)Cc1cccs1 (stereo partly drawn),
1420,CC(C)(C#N)NC(=O)[C@@H](N)Cc1cccs1,
0.3,N#C[C@H](Cc1ccc(-c2ccccc2)s1)NC(=O)[C@@H](N)Cc1cccs1,half-life [3]: < 30 min; clearance [4]: > 100 mL/min/kg
0.7,N#C[C@H](Cc1nc2ccccc2s1)NC(=O)[C@@H](N)Cc1cccs1,half-life [3]: < 30 min; clearance [4]: > 100 mL/min/kg
8.2,N#C[C@H](Cc1ccc(-c2ccccc2)cc1)NC(=O)[C@@H]1C[C@H](F)CN1,
